Assay results from different studies.
Each line is one published result; the experiments were not run side by side.
CYP2B6: Cytochrome P450 2B6 (CYP2B6, Homo sapiens, UniProt P20813)

Structure (SMILES)	tested on	assay	system	setting	endpoint	value
CC(C)n1ncc2c(C(=O)NCC3(C)CNC3)cc(C3CC3)nc21	HeLa	cell growth or viability, neutral red		0.11 µM	viability	99.9%
C[C@]1(O)CCCN(c2nc(Nc3ccc(S(=O)(=O)N[C@H]4CC[C@H](CN5CCN(c6ccc(C7CCC(=O)NC7=O)c(F)c6)CC5)CC4)cc3F)ncc2C(F)(F)F)C1 (some centres unmarked)			rat, plasma	intravenous, 2 mg/kg	clearance	6 mL/min/kg
CO[C@H]1C[C@H](O[C@@H]2/C(C)=C/C[C@@H]3C[C@@H](C[C@]4(CC[C@H](C)[C@@H](C5CCCCC5)O4)O3)OC(=O)[C@@H]3C=C(C)/C(=N/O)[C@H]4OC/C(=C\C=C\[C@@H]2C)[C@]43O)O[C@@H](C)[C@@H]1O		haemolysis	human	50 µM, 3 h	haemolysis	> 18%
OCc1ccc(-c2nn(Cc3ccccc3)c3ccccc23)o1	CYP2B6	enzyme activity, inhibitor	human, liver microsomes		IC50	5.1 µM
CSc1ccccc1C(=O)NCCn1cc(C(=O)NCc2cccc(C)n2)c(=O)c2cc3c(cc21)OCO3	CYP2B6	enzyme activity, inhibitor	human, liver microsomes	20 min, without NADPH, with preincubation	IC50	> 100 µM
Cc1cc(S(=O)(=O)N[C@]2(C)C[C@@H](N3CCN(CC4CCN(c5ccc6c(c5F)n(C)c(=O)n6C5CCC(=O)NC5=O)CC4)CC3)C2)ccc1Nc1ncc(C(F)(F)F)c(N2CCC[C@](C)(O)C2)n1 (some centres unmarked)			rat, plasma	intravenous, 2 mg/kg	clearance	62 mL/min/kg
CC(C)[C@H](N)C(=O)N[C@H](Cc1ccccc1)C(=O)N[C@@H](Cc1ccccc1)C(=O)N[C@H](CCCN)C(=O)N[C@H](C(=O)N[C@H](CCCNC(=N)N)C(=O)O)[C@@H](C)O		haemolysis	human	100 µM	haemolysis	< 10%
c1cc(N2CCCCC2)ccc1Nc1cc2ncc(OCC3CCNCC3)nc2cc1-c1ccc(N2CCCCC2)cc1	HeLa	cell growth or viability, XTT		7 days	EC50	27.5 µM
CC(C)[C@@H]1NC(=O)[C@@H](CCCNC(=N)N)NC(=O)[C@H]([C@@H](C)O)NC(=O)[C@@H](CCCN)NC(=O)[C@H](Cc2ccccc2)NC(=O)[C@@H](Cc2ccccc2)NC1=O		haemolysis	human	100 µM	haemolysis	< 10%
C[C@H]1Oc2cc(cnc2N)-c2c(nn(C)c2C#N)CN(C)C(=O)c2ccc(F)cc21			male Sprague-Dawley rat, plasma	oral, 5 mg/kg, single dose	CL/F	50 mL/min/kg
Cc1cc(S(=O)(=O)NC2CC(N3CCN(CC4CCN(c5ccc(NC6CCC(=O)NC6=O)cc5C)CC4)CC3)C2)ccc1Nc1ncc(C(F)(F)F)c(N2CCC[C@](C)(O)C2)n1 (some centres unmarked)			rat, plasma	intravenous, 2 mg/kg	clearance	26 mL/min/kg
CC(C)[C@@H]1NC(=O)[C@@H](CCCNC(=N)N)NC(=O)[C@H]([C@@H](C)O)NC(=O)[C@@H](CCCCN)NC(=O)[C@H](Cc2ccccc2)NC(=O)[C@@H](Cc2ccccc2)NC1=O		haemolysis	human	100 µM	haemolysis	< 10%
C[C@]1(O)CCCN(c2nc(Nc3ccc(S(=O)(=O)N[C@H]4CC[C@H](CN5CCN(c6ccc(C7CCC(=O)NC7=O)cc6F)CC5)CC4)cc3F)ncc2C(F)(F)F)C1 (some centres unmarked)			rat, plasma	intravenous, 2 mg/kg	clearance	12 mL/min/kg
CC(C)[C@@H]1NC(=O)[C@@H](CCCNC(=N)N)NC(=O)[C@H]([C@@H](C)O)NC(=O)[C@@H](C)NC(=O)[C@H](Cc2ccccc2)NC(=O)[C@@H](Cc2ccccc2)NC1=O		haemolysis	human	100 µM	haemolysis	< 10%
